Converted amounts (≈) assume the structure as drawn. The source made the active and inactive calls. The rule behind the calls is not given here.
Key:
[1] = test system: Cynomolgus monkey; assay: In vivo inhibition of CYP11B2 in cynomolgus monkey assessed as reduction in ACTH-induced 11-deoxycorticosterone at 0.01 to 10 mg/kg, po preincubated for 1 hr followed by ACTH challenge and measured after 60 mins by LC/MS-MS analysis; format: functional, organism-based; conditions: Macaca fascicularis
Method in brief: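 Cynomolgus monkeys preselected as Synacthen responders (at least 2-fold rise in aldosterone, cortisol and corticosterone). Two animals per group. Oral vehicle or compound at 0.01–10 mg/kg in hydroxyethylcellulose/polysorbate 80/paraben suspension (2 mL/kg) at T=0, then 14.5 µg/kg Synacthen i.m. at 1 hr. EDTA blood drawn from -5 min to 24 h. Plasma steroids measured by LC/MS-MS; data shown 60 min after challenge.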

[2] = target: T1, Cytochrome P450 11B2, mitochondrial (Homo sapiens, UniProt P19099); assay: Inhibition of human CYP11B2 expressed in human renal leiomyoblastoma cells harboring FDXR/FDX using 1-deoxycorticosterone as substrate by HTRF assay; format: cell-based
T1 sequence (P19099 whole entry): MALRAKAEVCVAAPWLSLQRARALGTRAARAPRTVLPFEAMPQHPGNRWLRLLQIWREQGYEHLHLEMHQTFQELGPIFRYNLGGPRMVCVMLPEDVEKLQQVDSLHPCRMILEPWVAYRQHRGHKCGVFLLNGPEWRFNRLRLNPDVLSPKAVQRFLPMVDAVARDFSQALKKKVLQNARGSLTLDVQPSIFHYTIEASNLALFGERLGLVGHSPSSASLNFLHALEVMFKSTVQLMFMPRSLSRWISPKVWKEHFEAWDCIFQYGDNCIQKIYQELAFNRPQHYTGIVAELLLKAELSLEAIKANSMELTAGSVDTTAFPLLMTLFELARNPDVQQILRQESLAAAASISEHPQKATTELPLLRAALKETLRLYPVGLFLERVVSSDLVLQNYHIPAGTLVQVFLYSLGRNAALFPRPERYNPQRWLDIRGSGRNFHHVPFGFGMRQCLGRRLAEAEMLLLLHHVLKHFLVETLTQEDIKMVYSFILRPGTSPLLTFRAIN
Method in brief: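 Cells with endogenous FDXR/FDX and no detectable CYP11B activity, stably transfected (CMV promoter, neomycin selection, G-418 400 µg/mL) with CYP11B1 or CYP11B2 of the named species. Assayed in DMEM/F12 with 2.5% charcoal-treated FCS. Substrate 1 µM 11-deoxycorticosterone (B2) or 11-deoxycortisol (B1), 16 hr. Aldosterone or cortisol in supernatant measured by HTRF. IC50 from 4-parameter MMF fit; selectivity factor is the B1/B2 IC50 ratio.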

[3] = Solubility of the compound in phosphate buffer at pH 6.5 shaken for 2 hrs followed by overnight incubation; format: physicochemical
Method in brief: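 Lyophilisation solubility assay run in duplicate from 10 mM DMSO stock. DMSO evaporated and residue redissolved in 0.05 M phosphate, pH 6.5. Stirred 1 hr, shaken 2 hr, left overnight, then filtered. Filtrate and a 1/10 dilution analysed by HPLC-UV against a four-point calibration.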

[4] = Plasma clearance in Wister-Han rat at 1 mg/kg, iv administered as single dose by LC/MS-MS analysis; format: ADME, organism-based; conditions: Wistar-Han
Method in brief: (§1)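 Male Wistar-Han rats, single dose. IV 1 mg/kg, compound at 0.5 mg/mL in NMP:saline 30/70 (v/v). Oral 3 mg/kg, 0.25 mg/mL in 2% Klucel with 0.1% Polysorbate 80. Three rats per time point. Heparinized blood taken at eight (iv) or seven (po) time points, plasma stored at -20 °C. Plasma levels by LC/MS-MS. Non-compartmental analysis.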

[5] = Oral bioavailability in Wister-Han rat at 3 mg/kg administered as single dose by LC/MS-MS analysis; format: ADME, organism-based; conditions: Wistar-Han, in vivo; method in brief: as §1
[6] = Intrinsic clearance in rat hepatocytes; format: ADME, cell-based, Hepatocyte; conditions: read-out: CLH
[7] = Oral bioavailability in cynomolgus monkey; format: ADME, organism-based, Macaca fascicularis; conditions: in vivo
[8] = Free plasma concentration in cynomolgus monkey at 0.1 mg/kg; format: ADME, organism-based, Macaca fascicularis; conditions: in vivo
Method in brief: (§2)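 Cynomolgus monkeys, 2 per group, given single oral doses of 0.01, 0.1, 1 or 10 mg/kg as a suspension in hydroxyethylcellulose/polysorbate 80/parabens vehicle, 2 mL/kg. Synacthen 14.5 µg/kg given i.m. at 1 hr. Plasma compound levels by LC/MS-MS. Average free exposure calculated from AUC0-7hr and corrected for plasma protein binding.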

[9] = Free plasma concentration in cynomolgus monkey at 1 mg/kg; format: ADME, organism-based, Macaca fascicularis; conditions: in vivo; method in brief: as §2
[10] = Free plasma concentration in cynomolgus monkey at 10 mg/kg; format: ADME, organism-based, Macaca fascicularis; conditions: in vivo; method in brief: as §2
[11] = target: T1, Cytochrome P450 11B2, mitochondrial; assay: Inhibition of CYP11B2 in H295R cell assessed as reduction in aldosterone by LC/MS-MS method

IC50 [2]: 4 nM | solubility at 2 h [3]: 78 µg/mL (≈ 179 µM) | clearance [4]: 3.8 mL/min/kg | bioavailability [5]: 45% | CLint scaled [6]: 26.7 mL/min/kg | bioavailability [7]: 19% | Cp(f) [8]: 0.825 ng/mL | Cp(f) [9]: 10.3 ng/mL | Cp(f) [10]: 86.46 ng/mL | IC50 [11]: < 1 nM
Compound: CCS(=O)(=O)N1CC(Oc2cncc(N3C(=O)c4ccc(Cl)cc4C3(C)C)c2)C1
inhibition [1]: inactive
